Source: BindingDB's records for doi:10.1021/jm801330n (University of Siena, 2009)

Biological target: Reverse transcriptase (Human immunodeficiency virus 1, UniProt Q9WKE8)
Experiment: Binding affinity to HIV1 reverse transcriptase treated for 3 mins by surface plasmon resonance
Outline: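 Kinetic titration SPR at 25 °C against an RT surface, with an untreated dextran surface as reference. Running buffer: 10 mM Hepes, 150 mM NaCl, 3.4 mM EDTA, 0,01% P20, 4% DMSO, pH 7.5. Five sequential 3-min injections at 50 µL·min^-1 (0.075–1.2 µM, 2-fold steps), each followed by 2-min dissociation, and a final 20-min dissociation. Data were double-referenced.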

## COc1ccc([C@@H]2C[C@H]2CSc2nc([C@H](C)c3c(F)cccc3F)c(C)c(=O)[nH]2)cc1
  koff: 2.1e-05 s⁻¹
